# Compound activity as filed in PubChem.
# CHO parental Ca: counter-screen: ATP calcium response change in parental CHO cells | parental CHO-K1, ATP-induced calcium, Fluo-8 fluorescence | inhibition, % at 5.6 µM | 330,000 compounds, 0.63% hits;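 active means inhibition above that plate's mean sample inhibition plus 3 SD, cut at about 26% in these data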;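 further: 0% = ATP-challenged DMSO wells and 100% = DMSO wells without ATP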
#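 Test system: untransfected parental CHO cell line; also added: ATP stimulus; dosing: 5.6 µM, single dose; signal: calcium-sensitive Fluo-8 fluorescence; measure: percent inhibition of ATP-evoked calcium rise, normalized to controls; benchmarks: low control ATP plus DMSO, high control DMSO only; replication: one well per compound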
# OX1R antag-1: antagonists of human orexin 1 receptor; CHO/OX1R cells, Fluo-8 calcium fluorescence, orexin A; O43613; 330,000 compounds, 0.43% hits; inhibition, % at 5 µM;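 active means inhibition above its plate's threshold, mean inhibition of all tested compounds on the plate plus 3 SD, cut at about 37% in these data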;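 further: 0% = orexin A challenge wells and 100% = SB-334867-A antagonist wells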
# GPR7 antagonist: antagonists of human GPR7 (neuropeptides B/W receptor 1). GPR7-expressing cells, fluorescence antagonist assay. 290,000 compounds, 1.1% hits. inhibition, % at 4.4 µM. P48145; in the data active means inhibition above about 16%, passing the limit was not always enough;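 further: cells stimulated with the agonist NPW; 0% = agonist with vehicle and 100% = vehicle without agonist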
# Target sequence (P48145 whole entry, looked up): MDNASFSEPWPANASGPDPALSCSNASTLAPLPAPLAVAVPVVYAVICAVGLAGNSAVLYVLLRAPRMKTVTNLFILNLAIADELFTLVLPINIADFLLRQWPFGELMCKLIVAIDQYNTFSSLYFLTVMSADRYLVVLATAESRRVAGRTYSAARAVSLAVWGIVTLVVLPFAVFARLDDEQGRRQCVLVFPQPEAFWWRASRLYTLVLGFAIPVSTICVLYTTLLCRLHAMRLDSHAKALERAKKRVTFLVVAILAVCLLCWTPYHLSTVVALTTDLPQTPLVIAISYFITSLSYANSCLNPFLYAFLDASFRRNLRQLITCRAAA
# TAAR1 agonist: agonists of human TAAR1; CHO RD-HGA16 TAAR1, Fluo-8 calcium fluorescence; vehicle wells 0%, saturating PEA agonist 100%; activation, % at 3 µM; 360,000 compounds, 0.99% hits;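 active means activation above the mean activation of all test compounds in the run plus 3 SD, cut at about 38% in these data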
# Target sequence (Q96RJ0 whole entry, looked up): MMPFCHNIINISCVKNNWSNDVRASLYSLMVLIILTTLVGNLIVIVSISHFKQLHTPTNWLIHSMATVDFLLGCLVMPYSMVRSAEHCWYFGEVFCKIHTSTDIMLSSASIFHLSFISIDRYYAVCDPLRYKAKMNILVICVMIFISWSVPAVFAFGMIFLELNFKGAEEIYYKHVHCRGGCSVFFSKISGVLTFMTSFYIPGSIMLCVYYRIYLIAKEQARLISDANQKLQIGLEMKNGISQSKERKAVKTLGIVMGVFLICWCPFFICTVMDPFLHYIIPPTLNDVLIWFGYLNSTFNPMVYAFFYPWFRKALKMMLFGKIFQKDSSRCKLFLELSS
#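 Test system: RD-HGA16 (CHO) cells co-expressing Gα16 and hTAAR1; dosing: one-point dosing at 3 µM (nominal); timing: 17-24 h seeding, 75 min 37 °C dye, 30 min RT; signal: kinetic Fluo-8 calcium fluorescence; read-out basis: % activation relative to PEA EC100 response; controls: DMSO and PEA EC100; replicates: n 1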
# TAAR1 antag: antagonists of human TAAR1. Q96RJ0. 360,000 compounds, 1.5% hits. CHO RD-HGA16 TAAR1, Fluo-8 calcium fluorescence, antagonist. AID 624466. inhibition, % at 3 µM;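 active means inhibition above a per-plate cutoff, the mean inhibition of test compounds on that plate plus 3 SD, cut at about 49% in these data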;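 further: 0% = DMSO plus EC80 beta-PEA response and 100% = DMSO alone without agonist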
#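 Assay system: RD-HGA16 CHO cells with stable hTAAR1 and Gα16 / Reagent: EC80 β-phenethylamine stimulus / Doses: 3 µM, single point / Timing: dye loading 75 min at 37 °C, then 30 min room temperature / Measured by: Fluo-8 intracellular calcium dye fluorescence, real-time kinetic reads / Controls: vehicle wells and EC80 agonist wells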
# OX1R antag-2: OX1R (human) antagonism. O43613. OX1R-expressing cells, FRET antagonist read-out. inhibition, % at 6.6 µM. 330,000 compounds, 1.8% hits. AID 485270; in the data active means inhibition mostly above about 38%, no sharp cut-off; inactive means mostly below about 40%;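 further: 0% = agonist challenge alone and 100% = reference antagonist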
# Active calls of the source: *; . = no result shown. An excerpt weighted towards active compounds, which were near 4.6% of everything screened.
SMILES,CHO parental Ca,OX1R antag-1,GPR7 antagonist,TAAR1 agonist,TAAR1 antag,OX1R antag-2
O=C(Nc1ccc(N2CCN(C(=O)c3ccccc3)CC2)c(Cl)c1)c1ccco1,-13,-21,-3,14,40,16
COc1ccccc1NC(=O)c1c(Nc2ccccc2F)sc(C(=O)Nc2cccc(Cl)c2)c1N,42*,37,10,16,19,16
Cc1cc(C)c(S(=O)(=O)N(CC(=O)N2CCCC2)C2CCCCC2)c(C)c1,-16,-18,16*,3,-1,23
CCC(c1nnnn1Cc1cccs1)N1CCN(C2CCCC2)CC1 (centres undefined),-2,-17,20*,5,-1,12
O=C1c2ccccc2C(=O)N1Cc1cc(-c2ccc(Cl)cc2)no1,-6,-10,-6,9,49*,5
CC(C)Oc1ccccc1OC1(C)CCN(Cc2ccc(OC(F)(F)F)cc2)C1 (centres undefined),.,.,.,6,-17,.
O=C(Nc1cccc(Cl)c1)c1ccccc1,-10,-17,.,4,0,11
NC(=O)CSc1nnnn1-c1ccccc1Cl,4,8,-8,2,-23,16
Cc1ccc([C@@H]2CC=C(C(=O)O)[C@H](c3ccc(F)cc3)N2S(=O)(=O)c2ccc(C)cc2)cc1,-16,1,.,0,11,70*
COc1cc(NS(=O)(=O)c2ccc(C)cc2)c2ncccc2c1,23,8,-14,5,0,24
Cc1cc(NC(=O)C2C3C(=O)N(CCC(C)C)C(C(=O)NCc4ccccc4)C34C=CC2(C)O4)no1 (centres undefined),2,-2,-10,9,4,46*
COc1ccc(/C=C/C(=O)Nc2ccc3c(c2)CCC3)cc1OC,-24,22,-3,3,-4,73*
O=C(N/N=C/c1ccccn1)c1sc2ccccc2c1Cl,31,30,19*,6,8,64*
Cc1nc(N)nc(N/N=C/c2ccccc2)n1,13,1,-17,3,-3,2
COc1ccc(C(=O)Nc2cc(C)nn2-c2ccc(F)cc2)cc1,-1,-14,-3,4,-14,22
COc1cccc(CC2(CO)CCN(Cc3cccn3-c3cccnc3)CC2)c1,-21,-17,4,4,14,16
N/C(=N\OC(=O)C1CC1)c1ccc([N+](=O)[O-])s1,-2,-13,-10,16,8,56*
CCN(CC)CCNC(=O)c1ccc(NC(=O)c2cccc(S(=O)(=O)N3c4ccccc4CC3C)c2)cc1 (centres undefined),-9,-21,1,14,-6,15
CSc1nc(O)c(N=Nc2ccc(F)cc2F)c(=O)[nH]1,-5,-12,0,0,-8,45*
Cc1c(NC(=O)COC(=O)CSc2ccc(C(N)=O)cc2[N+](=O)[O-])c(=O)n(-c2ccccc2)n1C,-4,2,7,7,-24,71*
CCc1c(-c2ccc(F)cc2F)ncn1CCc1ccccc1OC,.,.,.,15,1,.
Cc1cc(C)cc(NC(=O)C2CCN(C(=O)c3cccs3)CC2)c1,-6,-20,-2,0,-9,21
C/C(=N\NC(=O)C(=O)N/N=C(\C)c1cccc(O)c1)c1cccc(O)c1,-10,-8,-8,0,-5,58*
COc1cc(/C=C2/SC(=S)N(CC3CCCO3)C2=O)ccc1O (centres undefined),24,18,6,42*,42,11
COc1ccc(N2CC(C(=O)Nc3c(C(N)=O)oc4ccccc34)CC2=O)cc1 (centres undefined),-8,-18,.,4,28,-3
SMILES,CHO parental Ca,OX1R antag-1,GPR7 antagonist,TAAR1 agonist,TAAR1 antag,OX1R antag-2
COC(=O)c1cc(=O)nc(NN=Cc2ccco2)s1,.,.,.,-1,-1,.
Cc1cccc(OCc2nnc(SCC(=O)Nc3ccc(C)c(C)c3)o2)c1,-11,1,-10,5,54*,3
O=C(NC1=NCCS1)C12CC3CC(CC(C3)C1)C2,-14,-18,-4,1,-14,7
CCCCNC(=S)N1CCN(c2ccc(C(C)=O)cc2)CC1,18,-4,19*,3,16,11
CCCCCOC(=O)Nc1nnc(CCCCC)s1,-21,-35,19*,1,-1,7
COc1cccc(CCNc2ccc(N3C(=O)CC(C)C3=O)cc2[N+](=O)[O-])c1 (centres undefined),-9,-24,8,0,-6,30
Cc1ccccc1-n1c(SCc2csc(Nc3ccccc3)n2)nnc1-c1cccnc1,-18,2,-8,2,2,69*
NS(=O)(=O)c1ccc(CCNC(=O)COC(=O)CCSc2ccc(Cl)cc2)cc1,-1,-2,-9,7,22,5
O=C(Nc1ccc(N2CCOCC2)cc1)C1(c2ccc(Cl)cc2)CCC1,-9,-1,12,44*,27,1
O=C(OCC(=O)N1CCOCC1)c1ccccc1OCc1ccccc1,-14,-6,.,2,4,7
NS(=O)(=O)c1ccc(N=Nc2ccc(=O)[nH]c2O)cc1,6,-17,7,6,-3,74*
CC(C)Sc1cc(N2CCOCC2)nc(-c2ccc(Cl)cc2)n1,-5,2,-11,13,-21,5
Cc1ccc(NC(=O)NC2CC(=O)N(c3ccc4c(c3)OCCO4)C2)cc1F (centres undefined),-4,-13,.,-2,4,22
Cc1onc(-c2c(Cl)cccc2Cl)c1CO/N=C(\C#N)c1c(Cl)cccc1Cl,1,-25,-6,3,49*,18
C[C@@H](C(=O)NCc1c(F)cccc1Cl)N1C(=O)N2CCc3c([nH]c4ccccc34)[C@@]2(C)C1=O,-7,22,7,-1,26,67*
CC(=O)c1c2c3c(cccc3n(C)c1=O)C(=O)c1ccccc1-2,-8,-26,-7,.,.,25
